Experimental data published in ChEMBL document CHEMBL4152234, “Aminobenzothiazole derivatives stabilize the thermolabile p53 cancer mutant Y220C and show anticancer activity in p53-Y220C cell lines” (Eur J Med Chem, 2018).
Active and inactive are the calls of the source. The rule behind the calls is not given here.

Key:
[1] = molecular target: T1, Cellular tumor antigen p53 (Homo sapiens, UniProt P04637); assay: Activation of p53 in human NUGC4 cells assessed as change in FAS mRNA level at 60 uM after 18 hrs by RT-PCR method relative to control; assay type: cell-based; conditions: read-out: FC
Procedure, shortened: (§1)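 p53 signaling qPCR array of 84 p53-pathway genes. Cells were treated in 6-well plates for 18 h with 0.5% DMSO in compound and control samples. Total RNA was extracted and fold-changes were obtained by the ΔΔCt method against untreated control, with β2-microglobulin (B2M) as housekeeping gene. Two independent biological replicates per cell line.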

[2] = test system: Cellular tumor antigen p53 (Homo sapiens), P04637 [Y220C]; assay: Activation of p53 Y220C mutant in human NUGC3 cells assessed as change in CDK1 mRNA level at 60 uM after 18 hrs by RT-PCR method relative to control; assay type: cell-based
Procedure, shortened: (§2)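 p53 signalling qPCR array covering 84 genes. Cells were exposed for 18 h, with 0.5% DMSO in both compound and control samples. Total RNA was extracted and purified. Fold-changes were calculated by ΔΔCt using β2-microglobulin (B2M) as the housekeeping gene. Two independent biological replicates were run per cell line.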

[3] = test system: Cellular tumor antigen p53 (Homo sapiens), P04637 [Y220C]; assay: Activation of p53 Y220C mutant in human NUGC3 cells assessed as change in TSC1 mRNA level at 60 uM after 18 hrs by RT-PCR method relative to control; assay type: cell-based
Procedure, shortened: (§3)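 p53 signalling qPCR array covering 84 p53 pathway genes. Cells were exposed for 18 h, and compound and control wells both held 0.5% DMSO. Total RNA was extracted and purified. Fold-changes were calculated by the ΔΔCt method against the untreated sample, with β2-microglobulin (B2M) as the housekeeping gene. Each cell line was run in two independent biological replicates.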

[4] = molecular target: T1, Cellular tumor antigen p53; assay: Activation of p53 in human NUGC4 cells assessed as change in EI24 mRNA level at 60 uM after 18 hrs by RT-PCR method relative to control; assay type: cell-based; conditions: read-out: FC; procedure, shortened: as §1
Huh-7 = assay: Upregulation of MDM2 mRNA level in p53 Y220C mutant knockout human HuH7 cells at 30 uM after 18 hrs by RT-PCR method; assay type: functional, cell-based
[5] = molecular target: T1, Cellular tumor antigen p53; assay: Activation of p53 in human NUGC4 cells assessed as change in MDM2 mRNA level at 60 uM after 18 hrs by RT-PCR method relative to control; assay type: cell-based; conditions: read-out: FC; procedure, shortened: as §1
[6] = test system: Cellular tumor antigen p53 (Homo sapiens), P04637 [Y220C]; assay: Activation of p53 Y220C mutant in human NUGC3 cells assessed as change in STAT1 mRNA level at 60 uM after 18 hrs by RT-PCR method relative to control; assay type: cell-based; procedure, shortened: as §3
[7] = test system: Cellular tumor antigen p53 (Homo sapiens), P04637 [Y220C]; assay: Activation of p53 Y220C mutant in human NUGC3 cells assessed as change in BBC3 mRNA level at 60 uM after 18 hrs by RT-PCR method relative to control; assay type: cell-based; procedure, shortened: as §2
[8] = molecular target: T1, Cellular tumor antigen p53; assay: Activation of p53 in human NUGC4 cells assessed as change in IL6 mRNA level at 60 uM after 18 hrs by RT-PCR method relative to control; assay type: cell-based; conditions: read-out: FC; procedure, shortened: as §1
[9] = molecular target: T1, Cellular tumor antigen p53; assay: Activation of p53 in human NUGC4 cells assessed as change in BIRC5 mRNA level at 60 uM after 18 hrs by RT-PCR method relative to control; assay type: cell-based; conditions: read-out: FC; procedure, shortened: as §3
[10] = molecular target: T1, Cellular tumor antigen p53; assay: Activation of p53 in human NUGC4 cells assessed as change in TRAF2 mRNA level at 60 uM after 18 hrs by RT-PCR method relative to control; assay type: cell-based; conditions: read-out: FC
[11] = molecular target: T1, Cellular tumor antigen p53; assay: Activation of p53 in human NUGC4 cells assessed as change in MSH2 mRNA level at 60 uM after 18 hrs by RT-PCR method relative to control; assay type: cell-based; conditions: read-out: FC; procedure, shortened: as §1
[12] = molecular target: T1, Cellular tumor antigen p53; assay: Activation of p53 in human NUGC4 cells assessed as change in BAX mRNA level at 60 uM after 18 hrs by RT-PCR method relative to control; assay type: cell-based; conditions: read-out: FC; procedure, shortened: as §3
[13] = test system: Cellular tumor antigen p53 (Homo sapiens), P04637 [Y220C]; assay: Activation of p53 Y220C mutant in human NUGC3 cells assessed as change in MDM4 mRNA level at 60 uM after 18 hrs by RT-PCR method relative to control; assay type: cell-based; procedure, shortened: as §3
[14] = test system: Cellular tumor antigen p53 (Homo sapiens), P04637 [Y220C]; assay: Activation of p53 Y220C mutant in human NUGC3 cells assessed as change in PTTG1 mRNA level at 60 uM after 18 hrs by RT-PCR method relative to control; assay type: cell-based; procedure, shortened: as §3
[15] = test system: Cellular tumor antigen p53 (Homo sapiens), P04637 [Y220C]; assay: Activation of p53 Y220C mutant in human NUGC3 cells assessed as change in TNF mRNA level at 60 uM after 18 hrs by RT-PCR method relative to control; assay type: cell-based; procedure, shortened: as §3
[16] = molecular target: T1, Cellular tumor antigen p53; assay: Activation of p53 in human NUGC4 cells assessed as change in CASP9 mRNA level at 60 uM after 18 hrs by RT-PCR method relative to control; assay type: cell-based; conditions: read-out: FC; procedure, shortened: as §1
[17] = test system: Cellular tumor antigen p53 (Homo sapiens), P04637 [Y220C]; assay: Activation of p53 Y220C mutant in human HuH7 cells assessed as increase in MDM2 mRNA level at 30 uM after 18 hrs by RT-PCR method; assay type: cell-based
Procedure, shortened: (§4)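 Real-time PCR. Cells were treated for 18 h, with 0.5% DMSO in both compound and control samples. Relative mRNA levels were quantified by the ΔΔCt method as fold-change against the untreated sample. Each sample was measured in triplicate, and data are given as mean ± SEM with an unpaired t-test.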

[18] = molecular target: T1, Cellular tumor antigen p53; assay: Activation of p53 in human NUGC4 cells assessed as change in BCL2A1 mRNA level at 60 uM after 18 hrs by RT-PCR method relative to control; assay type: cell-based; conditions: read-out: FC; procedure, shortened: as §3
[19] = test system: Cellular tumor antigen p53 (Homo sapiens), P04637 [Y220C]; assay: Activation of p53 Y220C mutant in human NUGC3 cells assessed as change in CDKN2A mRNA level at 60 uM after 18 hrs by RT-PCR method relative to control; assay type: cell-based; procedure, shortened: as §2
[20] = test system: Cellular tumor antigen p53 (Homo sapiens), P04637 [Y220C]; assay: Activation of p53 Y220C mutant in human HuH7 cells assessed as increase in BBC3 mRNA level at 30 uM after 18 hrs by RT-PCR method; assay type: cell-based; procedure, shortened: as §4
[21] = test system: Cellular tumor antigen p53 (Homo sapiens), P04637 [Y220C]; assay: Activation of p53 Y220C mutant in human NUGC3 cells assessed as change in MDM2 mRNA level at 60 uM after 18 hrs by RT-PCR method relative to control; assay type: cell-based; procedure, shortened: as §3
[22] = molecular target: T1, Cellular tumor antigen p53; assay: Activation of p53 in human NUGC4 cells assessed as change in TP53 mRNA level at 60 uM after 18 hrs by RT-PCR method relative to control; assay type: cell-based; conditions: read-out: FC
[23] = test system: Cellular tumor antigen p53 (Homo sapiens), P04637 [Y220C]; assay: Activation of p53 Y220C mutant in human NUGC3 cells assessed as change in NF1 mRNA level at 60 uM after 18 hrs by RT-PCR method relative to control; assay type: cell-based; procedure, shortened: as §3
[24] = test system: Cellular tumor antigen p53 (Homo sapiens), P04637 [Y220C]; assay: Activation of p53 Y220C mutant in human NUGC3 cells assessed as change in CCNB1 mRNA level at 60 uM after 18 hrs by RT-PCR method relative to control; assay type: cell-based; procedure, shortened: as §2
[25] = test system: Cellular tumor antigen p53 (Homo sapiens), P04637 [Y220C]; assay: Activation of p53 Y220C mutant in human NUGC3 cells assessed as change in S1AH1 mRNA level at 60 uM after 18 hrs by RT-PCR method relative to control; assay type: cell-based; procedure, shortened: as §3
[26] = molecular target: T1, Cellular tumor antigen p53; assay: Activation of p53 in human NUGC4 cells assessed as change in STAT1 mRNA level at 60 uM after 18 hrs by RT-PCR method relative to control; assay type: cell-based; conditions: read-out: FC
[27] = molecular target: T1, Cellular tumor antigen p53; assay: Activation of p53 in human NUGC4 cells assessed as change in NF1 mRNA level at 60 uM after 18 hrs by RT-PCR method relative to control; assay type: cell-based; conditions: read-out: FC; procedure, shortened: as §1

SMILES: CCNC(=O)c1c(O)c(I)c(-n2cccc2)c2sc(N(CC)CC)nc12
- fold induction at 60 µM [1]: 1
- fold change (FC) [2]: 1.5
- fold change (FC) [3]: 1.3
- fold induction at 60 µM [4]: 0.8
- Activity (Huh-7): inactive
- fold induction at 60 µM [5]: 0.8
- fold change (FC) [6]: 0.8
- fold change (FC) [7]: 2.6
- fold induction at 60 µM [8]: 7.9
- fold induction at 60 µM [9]: 0.6
- fold induction at 60 µM [10]: 0.8
- fold induction at 60 µM [11]: 0.7
- fold induction at 60 µM [12]: 0.8
- fold change (FC) [13]: 1.3
- fold change (FC) [14]: 1.5
- fold change (FC) [15]: 5.6
- fold induction at 60 µM [16]: 1
- Activity [17]: Active
- fold induction at 60 µM [18]: 6.1
- fold change (FC) [19]: 1.3
- Activity [20]: Active
- fold change (FC) [21]: 1
- fold induction at 60 µM [22]: 0.8
- fold change (FC) [23]: 1.4
- fold change (FC) [24]: 1.1
- fold change (FC) [25]: 1.5
- fold induction at 60 µM [26]: 0.9
- fold induction at 60 µM [27]: 0.8
